Compound activity (PubChem)
GSTO1 counter = blocks human GSTO1 in RBBP9 counter-screen. inhibition, % at 5.96 µM. AID 1974. 300,000 compounds, 1.1% hits. recombinant GSTO1, activity-based probe fluorescence polarization. P78417;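 active = inhibition above the campaign mean inhibition plus 3 SD, cut at about 35% in these data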;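 also: 0% = GSTO1-1 with DMSO and 100% = wells lacking GSTO1-1 enzyme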
TDP2 absorb = TDP2 (human) inhibition, absorbance primary screen; O95551; recombinant TDP2, T5PNP hydrolysis, p-nitrophenol absorbance 415 nm; inhibition, % at 12.8 µM; 370,000 compounds, 0.34% hits;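 active = inhibition above the mean of all tested compounds plus 3 SD, set per campaign, cut at about 25% in these data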;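 also: 0% = DMSO with enzyme and 100% = buffer with substrate but no TDP2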
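Test system: human TDP2 enzyme; Input: 120 nM TDP2 per well; Buffer or medium: Mg2+-containing Tris-HCl buffer, pH 7.5; Reagent: 5 mM T5PNP; Dosing: 12.8 µM single point, 1% DMSO; Incubation: reaction 2 h, 37 °C; Detection: p-Nitrophenol epi absorbance; Read-out: % inhibition relative to enzyme-containing and enzyme-free wells; Replicates: single well per compound.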
SIAE primary = human SIAE inhibition, primary screen | SIAE FP-Rh probe binding, fluorescence polarization | Q9HAT2 | 370,000 compounds, 0.69% hits | inhibition, % at 9.66 µM | AID 1053197;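 active = inhibition above a cutoff: mean of compounds within the control limits plus 3 SD of those, cut at about 17% in these data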;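 also: 0% = plate median of compound wells and 100% = probe without SIAE protein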
Apaf-1 inh = blocks human Apaf-1 apoptosome activity; 330,000 compounds, 0.71% hits; AID 489030; inhibition, % at 20 µM; reconstituted apoptosome caspase-3 activity, DEVD-Rh110 fluorescence; active = inhibition of at least 40% at 20 µM;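 also: plate controls were DMSO wells for no effect and DEVD-CHO caspase inhibitor wells for full effect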
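Material: reconstituted apoptosome with Apaf-1, cytochrome c, caspase-9, procaspase-3, dATP. Technique: Rh110 fluorescence intensity. Buffer or medium: pH 7.5 Hepes buffer with CHAPS, BSA, DTT. Times: 30 min plus 50 min, RT.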
TCR-CD3 inh = human TCR-CD3 binding inhibition; TAMRA-labeled TCR probe fluorescence, biochemical; inhibition, % at 9.4 µM; 360,000 compounds, 0.37% hits; in the data active = inhibition above about 19%;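 also: recombinant mutant TCR 2C K166C tagged with TAMRA read by polarization; 0% = receptor in buffer alone and 100% = receptor with positive control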
PAD4 FP inh = PAD4 (human) enzyme inhibition. Q9UM07. recombinant PAD4, RCA probe fluorescence polarization. inhibition, % at 6.36 µM. 330,000 compounds, 0.41% hits;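 active = percent inhibition above a cutoff equal to the mean of all tested compounds plus 3 SD, cut at about 15% in these data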;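 also: 0% = PAD4 with RCA probe and DMSO and 100% = probe without PAD4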
SIAE inh conf = confirmation of human SIAE inhibitors | SIAE FP-Rh activity-based probe, fluorescence polarization | inhibition, % at 9.66 µM | AID 1117263 | 2,300 compounds, 13% hits | shares compounds with SIAE primary;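 active = mean inhibition of the replicates above the hit cutoff set in the primary screen, cut at about 17% in these data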;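 also: 0% = SIAE with DMSO and probe and 100% = probe without SIAE; inhibitors lower polarization as more probe stays unbound to SIAE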
* = called active by the depositor. Only some compounds are listed: those with a hit (about 2.4% of all), similar ones and a draw of the others.

Screening O=S(=O)(Nc1ccc(Nc2ccccc2)cc1)c1ccc(F)cc1 returned GSTO1 counter 11.5, TDP2 absorb -6.6, SIAE primary 17.7*, Apaf-1 inh 17.3, TCR-CD3 inh -7.5, PAD4 FP inh -8.7 and SIAE inh conf 2.7.
For COc1ccc(C)cc1N(CC(=O)N1CCCCCC1)S(C)(=O)=O the results were GSTO1 counter -4.8, TDP2 absorb -3.0, SIAE primary 5.0, Apaf-1 inh -6.6, TCR-CD3 inh 3.8 and PAD4 FP inh -1.0.
Screening O=C(Cc1c[nH]c2ccccc12)Nc1ccc(Nc2cccnc2)c(-c2ccc(F)c(F)c2)c1 returned TDP2 absorb -9.9, SIAE primary 27.8*, TCR-CD3 inh -0.6 and SIAE inh conf 9.5.
Cc1ccc(NS(=O)(=O)c2cccc(C(=O)NNC(=O)NC3CCCCC3)c2)c(C)c1 was read as GSTO1 counter -6.1, TDP2 absorb -4.9, SIAE primary 17.7*, Apaf-1 inh 9.4, TCR-CD3 inh 3.0, PAD4 FP inh -3.3 and SIAE inh conf -0.1.
Screening O=C(CCCOc1ccc(Cl)cc1Cl)Nc1ccc(O)cc1C(=O)O returned GSTO1 counter -13.1, TDP2 absorb 1.7, SIAE primary 17.5*, Apaf-1 inh -9.4, TCR-CD3 inh -12.0, PAD4 FP inh -1.2 and SIAE inh conf -7.8.
Cc1ccc2nc(CN(C)C(=O)[C@@H](Cc3ccccc3)NC(=O)[C@H]3O[C@@H](n4cnc(C(N)=O)n4)[C@H](O)[C@@H]3O)[nH]c2c1 was read as TDP2 absorb -12.1, SIAE primary 68.0*, TCR-CD3 inh -0.6 and SIAE inh conf 74.4*.
For O=C(N/N=C/c1ccc(O)c2ncccc12)c1cccc(Br)c1 the results were GSTO1 counter -34.8, TDP2 absorb -1.4, SIAE primary 28.9*, Apaf-1 inh -68.3, TCR-CD3 inh 0.2, PAD4 FP inh -7.4 and SIAE inh conf 12.6.
For COc1ccc(NC(=O)CC2C(=O)N(C)C(=S)N2Cc2ccco2)cc1 (stereo not given) the results were GSTO1 counter 8.9, TDP2 absorb -0.5, SIAE primary 19.8*, Apaf-1 inh 15.5, TCR-CD3 inh 10.2, PAD4 FP inh -10.1 and SIAE inh conf 4.5.
For Cc1oc(-c2ccccc2)cc1C(=O)NC(Cc1c[nH]c2ccccc12)C(=O)O (stereo not given) the results were GSTO1 counter -2.4, TDP2 absorb -6.0, SIAE primary 0.8, Apaf-1 inh 12.1, TCR-CD3 inh -4.3 and PAD4 FP inh -8.2.
For CC(=NCc1cccc(Cl)c1)c1nc(-c2ccco2)oc1O the results were GSTO1 counter 3.0, TDP2 absorb 4.3, SIAE primary 21.4*, Apaf-1 inh 14.2, TCR-CD3 inh -5.0, PAD4 FP inh 5.6 and SIAE inh conf 0.7.
N/C(CSc1ccc(Cl)cc1)=N\S(=O)(=O)c1ccc(Cl)cc1 was read as GSTO1 counter 14.5, TDP2 absorb 8.4, SIAE primary -0.3, Apaf-1 inh 15.7, TCR-CD3 inh -0.1 and PAD4 FP inh 0.2.
`COc1cccc(NC(=O)CN(C)C(=O)C2=COCCO2)c1` gave TDP2 absorb -16.9, SIAE primary 17.9*, Apaf-1 inh -3.7, TCR-CD3 inh -8.7 and SIAE inh conf 4.3.
For O=C(Cc1c[nH]c2ccccc12)Nc1ccc(Nc2cccnc2)c(-c2ccc(-c3ccccc3)cc2F)c1 the results were TDP2 absorb -9.7, SIAE primary 22.0*, TCR-CD3 inh 0.0 and SIAE inh conf -2.1.
COc1ccc(OC)c(C2SCCN2S(C)(=O)=O)c1 (stereo not given) was read as GSTO1 counter 3.0, TDP2 absorb 4.3, SIAE primary -3.9, Apaf-1 inh -6.7, TCR-CD3 inh 4.8 and PAD4 FP inh -3.9.
`Cc1cc(C)c(OCC(=O)OCC(=O)N2CCN(C(=O)c3ccco3)CC2)c(C)c1` gave GSTO1 counter 8.0, TDP2 absorb 2.2, SIAE primary 18.4*, Apaf-1 inh 7.8, TCR-CD3 inh -2.1, PAD4 FP inh -1.1 and SIAE inh conf -4.1.
Screening CC(C)NC(=O)N[C@@H]1C[C@@H]2O[C@H](CO)CC[C@@H]2O[C@@H]1CCc1ccc(-c2ccccc2F)cc1 returned TDP2 absorb -5.8 and SIAE primary 6.1.
`O=[N+]([O-])c1cccc(/C=C2\CCc3cnn(C4CCS(=O)(=O)C4)c32)c1` (stereo not given) gave TDP2 absorb 0.2, SIAE primary 0.6 and TCR-CD3 inh 1.6.
Fc1cccc(NC(=S)NNc2c3ccccc3nc3ccccc23)c1 was read as TDP2 absorb -5.7, SIAE primary 38.7*, TCR-CD3 inh -8.6 and SIAE inh conf 8.5.
`CCN(CC)c1ccc(C=Nc2ccccc2C)c(O)c1` gave GSTO1 counter -3.1, TDP2 absorb -17.1, SIAE primary -1.5, Apaf-1 inh 1.2, TCR-CD3 inh -1.4 and PAD4 FP inh -4.5.
`Cc1cccc(C)c1NC(=S)N(CCN1CCCCCC1)Cc1ccco1` gave GSTO1 counter 11.8, TDP2 absorb -6.8, SIAE primary 17.9*, Apaf-1 inh -20.6, TCR-CD3 inh 2.3, PAD4 FP inh -0.1 and SIAE inh conf 4.7.
CCOC(=O)C1=C(C)N=c2sc(=Cc3ccc(OCC(=O)O)cc3)c(=O)n2C1c1ccc(Cl)cc1 (stereo not given) was read as TDP2 absorb 8.6, SIAE primary -31.6 and TCR-CD3 inh -1.0.
`COc1ccc(O)c(/C=N/Nc2nc(C)cc(-c3ccccc3)n2)c1` gave GSTO1 counter 17.3, TDP2 absorb 1.9, SIAE primary 21.6*, Apaf-1 inh -9.8, TCR-CD3 inh -2.3, PAD4 FP inh 1.8 and SIAE inh conf 6.1.
For Cc1ccc2nc(-c3ccco3)c(Cc3ccsc3)n2c1 the results were TDP2 absorb 4.2, SIAE primary 3.5 and TCR-CD3 inh -2.6.
For Cc1ccc(S(=O)(=O)N2CCC(=O)N([C@H](CO)Cc3ccccc3)CC2)cc1 the results were TDP2 absorb -7.3, SIAE primary 7.1 and TCR-CD3 inh 0.9.
Screening O=C1/C(=C/c2ccco2)CCc2ccccc21 returned GSTO1 counter 2.5, TDP2 absorb 5.0, SIAE primary 6.7, Apaf-1 inh -11.7, TCR-CD3 inh -0.8 and PAD4 FP inh -4.5.
